Experimental data: ChEMBL document CHEMBL3853327 (J Med Chem, 2016)

Experiments:
[1] = test system: Human immunodeficiency virus 1; experiment: Potency index, ratio of ETV EC50 to compound EC50 for HIV1 3B harboring reverse transcriptase YI88L mutant infected in human MT4 cells; assay type: functional
[2] = test system: Human immunodeficiency virus 1; experiment: Potency index, ratio of ETV EC50 to compound EC50 for wild type HIV1 3B harboring reverse transcriptase infected in human MT4 cells; assay type: functional
[3] = Apparent half life in Sprague-Dawley rat plasma at 8 mg/kg administered through oral gavage measured at 5 mins to 24 hrs post dosing by LC/MS analysis; assay type: ADME, organism-based; settings: in vivo
Summary of the method: (§1)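 Male Sprague-Dawley rats, ten randomly split into two groups (n = 5), single gavage dose of 8 or 16 mg·kg−1 in PEG 400/normal saline (70/30, V/V). Jugular sinus blood into heparinized tubes at 5 min to 24 h; plasma separated at 2200g for 8 min, stored −20 °C. Methanol precipitation with internal standard, LC-MS quantitation against plasma standard curves. Parameters reported as mean ± SD.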

[4] = Apparent clearance during terminal phase in Sprague-Dawley rat plasma at 16 mg/kg administered through oral gavage measured at 5 mins to 24 hrs post dosing by LC/MS analysis; assay type: ADME, organism-based; settings: read-out: CLz/F (converted); summary of the method: as §1
[5] = Cmax in Sprague-Dawley rat plasma at 16 mg/kg administered through oral gavage measured at 5 mins to 24 hrs post dosing by LC/MS analysis; assay type: ADME, organism-based; set-up: dose 16 mg/kg, route oral; settings: in vivo; summary of the method: as §1
[6] = VRT (0 to t) in Sprague-Dawley rat plasma at 16 mg/kg administered through oral gavage measured at 5 mins to 24 hrs post dosing by LC/MS analysis; assay type: ADME, organism-based; settings: in vivo; summary of the method: as §1
[7] = Selectivity index, ratio of CC50 for human mock-infected MT4 cells to EC50 for HIV1 RES056 harboring reverse transcriptase K103N/Y181C double mutant infected in human MT4 cells; assay type: toxicity, cell-based; settings: MT4 cells (mock-infected for CC50, HIV-1 infected for EC50)
Summary of the method: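 Selectivity index is CC50/EC50. CC50 is the concentration that reduces OD540 of mock-infected MT-4 cells by 50% in the 5-day MTT assay. EC50 is the 50% protection from virus-induced cytopathicity, measured in parallel on infected wells.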

[8] = Cytotoxicity against human mock-infected MT4 cells assessed as reduction in cell viability after 5 days by MTT assay; assay type: toxicity, cell-based
Summary of the method: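 Mock-infected MT-4 cells (6 × 10^5 cells/mL at seeding) with serial 5-fold compound dilutions in triplicate wells. Viability read by MTT after 5 days, absorbance at 540 and 690 nm, median OD of three wells. CC50 is the concentration reducing OD540 of mock-infected cells by 50%.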

[9] = Apparent volume of distribution during terminal phase in Sprague-Dawley rat plasma at 16 mg/kg administered through oral gavage measured at 5 mins to 24 hrs post dosing by LC/MS analysis; assay type: ADME, organism-based; settings: read-out: Vz/F; summary of the method: as §1
[10] = test system: Human immunodeficiency virus 1; experiment: Potency index, ratio of ETV EC50 to compound EC50 for HIV1 3B harboring reverse transcriptase L100I mutant infected in human MT4 cells; assay type: functional

Cc1cc(C#N)cc(C)c1Oc1nc(NC2CCN(Cc3ccc(S(N)(=O)=O)cc3)CC2)nc2ccsc12
Ratio EC50 [1]: 7
Ratio EC50 [2]: 3
t1/2(app) [3]: 2.51 h
CL/F [4]: 155 mL/min/kg
Cmax [5]: 472 ng/mL
VRT(t) [6]: 9.29 hr2
selectivity ratio [7]: 53500
CC50 at 120 h [8]: > 228 µM
Vd/F [9]: 50.1 L/kg
Ratio EC50 [10]: 1.6
